Each structure is given as a SMILES string. Values after ≈ are worked out from the molar mass of the structure shown. Active and inactive are the calls of the source. The calls are words filed in the database; no cut-off is given here.

The nature of experiment [1]: Antimycobacterial activity against Mycobacterium bovis BCG str. Pasteur 1173P2 overexpressing ethR gene. It is filed as functional. The following applies: Mycobacterium tuberculosis variant bovis BCG. Summed up:
(§1)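 Agar MIC on Middlebrook 7H9 or 7H11 with OADC (ADC substituted for isoxyl-type drugs) plus graded drug levels; serial 10-fold dilutions of actively growing culture plated, incubated 37°C for 10–14 days; MIC = lowest concentration blocking 99% of growth. Recombinant Pasteur strains selected with 25 μg/ml kanamycin; ethR::hyg mutant carries a hygromycin-marked transposon in ethR.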

Experiment [2] in a line: Antimycobacterial activity against Mycobacterium bovis BCG str. Pasteur 1173P2 overexpressing ethA gene. The class given is functional. Conditions: Mycobacterium tuberculosis variant bovis BCG. An outline of the steps:
as §1

The subject of experiment [3] is Mycobacterium tuberculosis. Put plainly: Antimycobacterial activity against Mycobacterium bovis BCG NCTC 5692. The following applies: Mycobacterium tuberculosis variant bovis BCG. It is filed as functional. Summed up: as §1
In experiment [4] the test system is Mycobacterium tuberculosis. Put plainly: Antimycobacterial activity against Mycobacterium bovis BCG NCTC 5692 with ethR-knockout mutant. The class given is functional, variant bovis BCG. An outline of the steps:
as §1

Experiment [5] has as its system Mycobacterium tuberculosis. Put plainly: Inhibition of mycolic acid synthesis in Mycobacterium bovis BCG NCTC 5692 with ethR-knockout mutant assessed as incorporation of [2-14C]acetate. Conditions: variant bovis BCG. It is filed as functional, organism-based. An outline of the steps: (§2)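 Mid-log cultures in Sauton medium exposed to graded drug concentrations (μg/ml) for 16 h at 37°C, then pulsed with 1 μCi/ml [2-14C]acetate for 8 h at 37°C. Cells PBS-washed, hydrolysed with 15% tetrabutylammonium hydroxide at 100°C overnight, methylated with CH3I in CH2Cl2; fatty and mycolic acid methyl esters resolved by TLC and autoradiographed.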

Experiment [6] has as its system Mycobacterium tuberculosis. Put plainly: Inhibition of oleic acid synthesis in Mycobacterium bovis BCG NCTC 5692 with ethR-knockout mutant assessed as incorporation of [2-14C]acetate. The class given is functional, organism-based. Conditions: variant bovis BCG. An outline of the steps: as §2
In experiment [7] the test system is Mycobacterium tuberculosis. Put plainly: Inhibition of oleic acid synthesis in Mycobacterium bovis BCG NCTC 5692 assessed as incorporation of [2-14C]acetate. Conditions: variant bovis BCG. The class given is functional, organism-based. An outline of the steps:
as §2

In experiment [8] the test system is Mycobacterium tuberculosis. Nature of the experiment: Inhibition of mycolic acid synthesis in Mycobacterium bovis BCG NCTC 5692 assessed as incorporation of [2-14C]acetate. The class given is functional, organism-based. The following applies: variant bovis BCG. Summed up:
as §2

Broadly, the MIC is the lowest concentration that inhibits growth of the organism. The low end stands for greater potency, the high end for weaker potency. In the case of `COc1ccc(/C(C)=N/NC(N)=S)cc1`, the MIC in experiment [1] was 0.5 µg/mL (≈ 2.24 µM); in experiment [2], 0.25 µg/mL (≈ 1.12 µM); in experiment [3], 2.5 µg/mL (≈ 11.2 µM); in experiment [4], 0.25 µg/mL (≈ 1.12 µM).
In the case of `CC(C)CCSc1ccc(NC(=S)Nc2ccc(SCCC(C)C)cc2)cc1`, the result in experiment [5] and in experiment [6] was Active. The MIC is 40 µg/mL (≈ 92.4 µM) in experiment [1], 5 µg/mL (≈ 11.6 µM) in experiment [2], 25 µg/mL (≈ 57.8 µM) in experiment [3] and 2.5 µg/mL (≈ 5.78 µM) in experiment [4].
On to `CC(=O)Nc1ccc(/C=N/NC(N)=S)cc1` [AMITHIOZONE], for which the result in experiment [5] and in experiment [8] was Active. The MIC in experiment [1] worked out at 2.5 µg/mL (≈ 10.6 µM); in experiment [2] it was 0.25 µg/mL (≈ 1.06 µM); in experiment [3], 2.5 µg/mL (≈ 10.6 µM); in experiment [4] it was 0.25 µg/mL (≈ 1.06 µM). The result in experiment [7] was inactive.
Take `CCc1cc(C(N)=S)ccn1` [ETHIONAMIDE]: the outcome in experiment [5] was Active. For the same molecule, the minimum inhibitory concentration (MIC) in experiment [1] is 10 µg/mL (≈ 60.2 µM); in experiment [2], 0.25 µg/mL (≈ 1.5 µM); in experiment [3] it was 5 µg/mL (≈ 30.1 µM); in experiment [4], 0.5 µg/mL (≈ 3.01 µM).
With `NC(=S)N/N=C/c1cccnc1` [NICOTHIAZONE], the MIC is 75 µg/mL (≈ 416 µM) in experiment [1], 10 µg/mL (≈ 55.5 µM) in experiment [2], 25 µg/mL (≈ 139 µM) in experiment [3] and 5 µg/mL (≈ 27.7 µM) in experiment [4].
In the case of `CC(C)CCOc1ccc(NC(=S)Nc2ccc(OCCC(C)C)cc2)cc1` [TIOCARLIDE], the minimum inhibitory concentration (MIC) in experiment [1] was determined as 0.25 µg/mL (≈ 0.624 µM); in experiment [2] it was 0.1 µg/mL (≈ 0.25 µM); in experiment [3] it was 1 µg/mL (≈ 2.5 µM); in experiment [4] it was 0.5 µg/mL (≈ 1.25 µM). The outcome in experiment [7], in experiment [6] and in experiment [8] was Active.

Values taken from ChEMBL document CHEMBL1142097, “EthA, a common activator of thiocarbamide-containing drugs acting on different mycobacterial targets” (Antimicrob Agents Chemother, 2007).
